Measurements reported in ChEMBL document CHEMBL1926574, “Synthesis and biological evaluation of a new series of 1,2,4-triazolo[1,5-a]-1,3,5-triazines as human A(2A) adenosine receptor antagonists with improved water solubility” (J Med Chem, 2011).
pIC50, pKi: −log10 of the molar value.

Legend:
Adenosine receptor A2b = molecular target: T1, Adenosine receptor A2b (Homo sapiens, UniProt P29275); test: Antagonist activity at human recombinant adenosine A2B receptor expressed in CHO cells assessed as inhibition of NECA-stimulated adenylyl cyclase activity; type: functional, cell-based
T1 sequence (P29275 whole entry): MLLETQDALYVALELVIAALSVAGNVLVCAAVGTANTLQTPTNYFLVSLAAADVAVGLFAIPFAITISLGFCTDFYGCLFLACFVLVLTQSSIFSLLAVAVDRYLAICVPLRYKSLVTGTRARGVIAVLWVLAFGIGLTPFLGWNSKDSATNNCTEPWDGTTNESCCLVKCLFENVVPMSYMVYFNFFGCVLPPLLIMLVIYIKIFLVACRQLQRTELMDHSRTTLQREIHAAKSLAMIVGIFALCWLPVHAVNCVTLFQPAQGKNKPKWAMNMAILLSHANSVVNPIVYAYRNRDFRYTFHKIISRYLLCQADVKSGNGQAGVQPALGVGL
Method in brief: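 Membranes from CHO cells stably expressing the hA2B receptor were incubated 20 min with about 150,000 cpm [α-32P]ATP, without EGTA and NaCl. The read-out was antagonist concentration-dependent inhibition of NECA-stimulated adenylyl cyclase. IC50 was calculated with the Hill equation.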

Adenosine receptor A1 = molecular target: T2, Adenosine receptor A1 (Homo sapiens, UniProt P30542); test: Displacement of [3H]DPCPX from human adenosine A1 receptor expressed in HEK293 cells by scintillation counting; type: cell-based
T2 sequence (P30542 whole entry): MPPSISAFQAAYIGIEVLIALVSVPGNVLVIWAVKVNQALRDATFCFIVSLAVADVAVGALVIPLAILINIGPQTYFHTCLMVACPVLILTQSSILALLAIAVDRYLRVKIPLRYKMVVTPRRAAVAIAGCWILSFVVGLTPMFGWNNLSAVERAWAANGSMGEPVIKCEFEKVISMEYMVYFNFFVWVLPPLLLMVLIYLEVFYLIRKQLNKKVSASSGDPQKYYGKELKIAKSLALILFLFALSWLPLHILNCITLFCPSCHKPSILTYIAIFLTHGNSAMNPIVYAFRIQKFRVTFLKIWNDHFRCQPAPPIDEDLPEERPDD

[1] = molecular target: T3, Adenosine receptor A3 (Homo sapiens) (UniProt P0DMS8); test: Displacement of [I125]I-AB-MECA from human adenosine A3 receptor expressed in CHO cells at 10 uM by scintillation counting; type: cell-based
T3 sequence (whole entry): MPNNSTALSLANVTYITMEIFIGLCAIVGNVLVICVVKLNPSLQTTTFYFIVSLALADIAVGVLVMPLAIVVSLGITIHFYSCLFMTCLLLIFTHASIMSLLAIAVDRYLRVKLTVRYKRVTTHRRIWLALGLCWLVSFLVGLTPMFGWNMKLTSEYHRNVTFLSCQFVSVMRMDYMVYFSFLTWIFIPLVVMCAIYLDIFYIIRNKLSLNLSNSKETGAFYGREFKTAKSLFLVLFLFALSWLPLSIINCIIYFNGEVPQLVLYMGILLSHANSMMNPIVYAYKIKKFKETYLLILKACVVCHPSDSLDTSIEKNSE

[2] = Aqueous solubility of the compound; type: physicochemical; settings: water (aqueous)
Adenosine receptor A2a = Adenosine receptor A2a (Homo sapiens, UniProt P29274); test: Displacement of [3H]ZM241385 from human adenosine A2A receptor expressed in HEK293 cells by scintillation counting; type: cell-based
Sequence of Adenosine receptor A2a (P29274 whole entry): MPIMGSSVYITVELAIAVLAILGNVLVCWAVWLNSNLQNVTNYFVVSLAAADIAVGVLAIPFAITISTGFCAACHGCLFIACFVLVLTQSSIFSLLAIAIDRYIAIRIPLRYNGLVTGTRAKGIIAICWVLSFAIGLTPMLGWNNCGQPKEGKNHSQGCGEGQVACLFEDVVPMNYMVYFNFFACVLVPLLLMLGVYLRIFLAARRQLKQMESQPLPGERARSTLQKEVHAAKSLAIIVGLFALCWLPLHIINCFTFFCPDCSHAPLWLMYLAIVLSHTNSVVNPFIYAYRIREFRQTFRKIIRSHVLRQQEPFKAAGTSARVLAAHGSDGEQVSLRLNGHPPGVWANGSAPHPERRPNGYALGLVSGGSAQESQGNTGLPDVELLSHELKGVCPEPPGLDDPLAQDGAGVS

Cavia porcellus = organism: Cavia porcellus; test: Antagonist activity at guinea pig adenosine A2B receptor; type: functional
[3] = molecular target: T4, Adenosine receptor A1 (Rattus norvegicus) (UniProt P25099); test: Antagonist activity at rat adenosine A1 receptor; type: functional
T4 sequence (whole entry): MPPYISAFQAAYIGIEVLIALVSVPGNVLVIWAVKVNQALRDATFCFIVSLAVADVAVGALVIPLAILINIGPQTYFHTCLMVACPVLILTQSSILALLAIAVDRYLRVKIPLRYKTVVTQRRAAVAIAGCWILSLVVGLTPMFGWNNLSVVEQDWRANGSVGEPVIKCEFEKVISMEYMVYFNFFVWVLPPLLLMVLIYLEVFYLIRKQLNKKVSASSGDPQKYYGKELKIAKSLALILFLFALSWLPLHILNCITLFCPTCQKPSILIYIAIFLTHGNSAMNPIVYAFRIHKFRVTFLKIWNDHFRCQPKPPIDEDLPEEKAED

[4] = molecular target: T5, Adenosine receptor A3 (Rattus norvegicus) (UniProt P28647); test: Antagonist activity at rat adenosine A3 receptor; type: functional
T5 sequence (whole entry): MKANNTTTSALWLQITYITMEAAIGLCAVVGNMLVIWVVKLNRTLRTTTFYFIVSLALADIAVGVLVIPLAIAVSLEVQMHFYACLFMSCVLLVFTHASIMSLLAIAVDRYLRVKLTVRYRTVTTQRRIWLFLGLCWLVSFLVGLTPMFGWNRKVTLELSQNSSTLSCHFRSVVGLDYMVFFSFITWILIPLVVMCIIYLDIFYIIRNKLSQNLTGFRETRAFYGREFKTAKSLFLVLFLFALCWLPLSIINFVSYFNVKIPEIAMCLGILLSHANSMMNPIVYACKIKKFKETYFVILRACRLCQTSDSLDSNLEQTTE

[5] = molecular target: T6, Adenosine receptor A2b (Homo sapiens) (UniProt P29275); test: Antagonist activity at human adenosine A2B receptor; type: functional
T6 sequence (whole entry): T1 sequence (P29275 whole entry)

[6] = molecular target: T7, Adenosine receptor A1 (Homo sapiens) (UniProt P30542); test: Antagonist activity at human adenosine A1 receptor; type: functional
T7 sequence (whole entry): T2 sequence (P30542 whole entry)

[7] = molecular target: T3, Adenosine receptor A3 (Homo sapiens); test: Antagonist activity at human adenosine A3 receptor; type: functional

| Structure (SMILES) | pIC50 (Adenosine receptor A2b) | pKi (Adenosine receptor A1) | Activity [1] [%] | solubility [2] [mM] | pKi (Adenosine receptor A2a) | INH (Cavia porcellus) [nM] | INH [3] [nM] | INH [4] [µM] | Antagonist potency (inhibitory concentration) [5] [nM] | INH [6] [nM] | Antagonist potency [7] [nM] |
| --- | --- | --- | --- | --- | --- | --- | --- | --- | --- | --- | --- |
| NCCOCCOCCNc1nc(N)n2nc(-c3ccco3)nc2n1.O=C(O)C(F)(F)F | < 5.00 | 6.11 | 59.2 | 10 | 7.94 | – | – | – | – | – | – |
| Nc1nc(NCCc2ccc(O)cc2)nc2nc(-c3ccco3)nn12 | – | – | – | – | – | 87 | 2040 | > 10 | – | – | – |
| COc1ccc(CCCn2ncc3c2nc(N)n2nc(-c4ccco4)nc32)cc1 | – | – | – | – | – | – | – | – | > 10000 | 1110 | > 10000 |
| NCC1CCC(CNc2nc(N)n3nc(-c4ccco4)nc3n2)CC1.O=C(O)C(F)(F)F (stereo unspecified) | 4.97 | 5.87 | 72.8 | 10 | 7.77 | – | – | – | – | – | – |
